Assay results from ChEMBL document CHEMBL1149834, “Chromomoric acid derivatives from Tectona philippinensis” (2008).

Assays:
Conditions in all cases: read-out: IZ
[1] = tested on: Trichophyton mentagrophytes; experiment: Antifungal activity against Trichophyton mentagrophytes UPCC 4193 replicate 2 assessed as clearing zone at 30 ug after 3 to 5 days
Escherichia coli [2] = experiment: Antibacterial activity against Escherichia coli UPCC 1195 replicate 1 assessed as clearing zone at 30 ug after 24 to 48 hrs; assay type: functional
Method in brief: (§1)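 Agar well diffusion. 0.1 mL of bacterial suspension in 0.1% peptone water is spread on prepoured nutrient agar and overlaid with melted NA cooled to 45 °C. Three equidistant 10 mm wells each receive 200 µL of sample in 95% EtOH. Plates are incubated at room temperature and read at 24–48 h. Clearing-zone diameters are measured in mm and averaged.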

Pseudomonas aeruginosa [3] = experiment: Antibacterial activity against Pseudomonas aeruginosa UPCC 1244 replicate 2 assessed as clearing zone at 30 ug after 24 to 48 hrs; assay type: functional
Method in brief: as §1

Candida albicans [4] = experiment: Antifungal activity against Candida albicans UPCC 2168 replicate 2 assessed as clearing zone at 30 ug after 24 to 48 hrs; assay type: functional
Method in brief: (§2)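 Yeast is suspended in 0.1% peptone water, and 0.1 mL is spread on glucose yeast peptone agar with a GYP overlay at 45 °C. Three 10 mm wells per plate each get 200 µL of sample in 95% EtOH. Plates are incubated at room temperature and observed after 24–48 h. The mean clearing-zone diameter is recorded in mm.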

Escherichia coli [5] = experiment: Antibacterial activity against Escherichia coli UPCC 1195 replicate 2 assessed as clearing zone at 30 ug after 24 to 48 hrs; assay type: functional
Method in brief: as §1

[6] = tested on: Trichophyton mentagrophytes; experiment: Antifungal activity against Trichophyton mentagrophytes UPCC 4193 replicate 1 assessed as clearing zone at 30 ug after 3 to 5 days
Escherichia coli [7] = experiment: Antibacterial activity against Escherichia coli UPCC 1195 replicate 3 assessed as clearing zone at 30 ug after 24 to 48 hrs; assay type: functional
Method in brief: as §1

Candida albicans [8] = experiment: Antifungal activity against Candida albicans UPCC 2168 replicate 3 assessed as clearing zone at 30 ug after 24 to 48 hrs; assay type: functional
Method in brief: as §2

Pseudomonas aeruginosa [9] = experiment: Antibacterial activity against Pseudomonas aeruginosa UPCC 1244 replicate 3 assessed as clearing zone at 30 ug after 24 to 48 hrs; assay type: functional
Method in brief: as §1

Pseudomonas aeruginosa [10] = experiment: Antibacterial activity against Pseudomonas aeruginosa UPCC 1244 replicate 1 assessed as clearing zone at 30 ug after 24 to 48 hrs; assay type: functional
Method in brief: as §1

[11] = tested on: Trichophyton mentagrophytes; experiment: Antifungal activity against Trichophyton mentagrophytes UPCC 4193 replicate 3 assessed as clearing zone at 30 ug after 3 to 5 days
Candida albicans [12] = experiment: Antifungal activity against Candida albicans UPCC 2168 replicate 1 assessed as clearing zone at 30 ug after 24 to 48 hrs; assay type: functional
Method in brief: as §2

Bacillus subtilis = experiment: Antibacterial activity against Bacillus subtilis UPCC 1149 replicate 1 assessed as clearing zone at 30 ug after 24 to 48 hrs; assay type: functional
Method in brief: as §1

Staphylococcus aureus = experiment: Antibacterial activity against Staphylococcus aureus UPCC 1143 replicate 1 assessed as clearing zone at 30 ug after 24 to 48 hrs; assay type: functional
Method in brief: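 Agar well diffusion. Microbe suspended in 0.1% peptone water; 0.1 mL spread on prepoured nutrient agar, overlaid with melted medium cooled to 45 °C. Three 10 mm wells per plate, 200 µL sample in 95% EtOH per well. Incubated at room temperature and read at 24–48 h. Clearing-zone diameter measured in mm.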

Row | Structure (SMILES) | zone of inhibition at 30 µg/disc [1] | zone of inhibition at 30 µg/disc (Escherichia coli [2]) | zone of inhibition at 30 µg/disc (Pseudomonas aeruginosa [3]) | zone of inhibition at 30 µg/disc (Candida albicans [4]) | zone of inhibition at 30 µg/disc (Escherichia coli [5]) | zone of inhibition at 30 µg/disc [6] | zone of inhibition at 30 µg/disc (Escherichia coli [7]) | zone of inhibition at 30 µg/disc (Candida albicans [8]) | zone of inhibition at 30 µg/disc (Pseudomonas aeruginosa [9]) | zone of inhibition at 30 µg/disc (Pseudomonas aeruginosa [10]) | zone of inhibition at 30 µg/disc [11] | zone of inhibition at 30 µg/disc (Candida albicans [12]) | zone of inhibition at 30 µg/disc (Bacillus subtilis) | zone of inhibition at 30 µg/disc (Staphylococcus aureus)
1 | CC[C@@H]1O[C@H]1/C=C1/C(=O)C=C[C@@]1(O)CCCC[C@@H]1CCC(=O)O1 | 12 mm | 12 mm | 12 mm | 13 mm | 12 mm | 12 mm | 12 mm | 13 mm | 12 mm | 12 mm | 12 mm | 13 mm | – | –
2 | C/C=C/C(=O)C[C@H]1C(=O)C=C[C@@]1(O)CCCC[C@@H]1CCC(=O)O1 | 13 mm | 12 mm | 12 mm | 13 mm | 12 mm | 13 mm | 12 mm | 13 mm | 12 mm | 12 mm | 13 mm | 13 mm | – | –
3 | O=C(N[C@H](CO)[C@H](O)c1ccc([N+](=O)[O-])cc1)C(Cl)Cl [CHLORAMPHENICOL] | – | 23 mm | – | – | – | – | – | – | – | 14 mm | – | – | 20 mm | 25 mm
